The source made the active and inactive calls. The rule behind the calls is not given here.
Columns and labels:
[1] = biological target: T1, Geranylgeranyl pyrophosphate synthase (Homo sapiens, UniProt O95749); test: Inhibition of recombinant GGDPS (unknown origin) using FPP as substrate pretreated for 10 mins followed by substrate addition after 30 mins in presence of [14C]-IPP by liquid scintillation counting analysis
T1 sequence (O95749 whole entry): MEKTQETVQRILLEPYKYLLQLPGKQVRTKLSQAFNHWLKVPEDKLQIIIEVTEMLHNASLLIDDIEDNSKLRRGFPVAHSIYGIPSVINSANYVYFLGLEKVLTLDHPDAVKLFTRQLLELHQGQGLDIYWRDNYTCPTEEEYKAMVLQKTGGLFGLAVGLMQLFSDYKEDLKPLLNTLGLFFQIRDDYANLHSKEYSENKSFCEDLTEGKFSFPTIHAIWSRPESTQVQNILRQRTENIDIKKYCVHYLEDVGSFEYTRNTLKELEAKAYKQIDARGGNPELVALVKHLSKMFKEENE
Method in brief: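 Recombinant GGDPS from a commercial source; compounds tested in duplicate at multiple concentrations, three independent experiments. IC50 values from concentration-response curves by Chou–Talalay median-effect analysis.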

[2] = biological target: T2, Geranylgeranyl transferase type I (Homo sapiens) (UniProt P49354+P53609); test: Inhibition of GGTase1 in human RPMI8226 cells assessed as decrease in Rap1a geranylgeranylation after 48 hrs by Western blot method; format: cell-based
Method in brief: (§1)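 RPMI-8226 myeloma cells exposed 48 h to varying compound concentrations, lovastatin 10 μM as positive control. Whole-cell lysate made in RIPA buffer with protease/phosphatase inhibitors, protein by BCA; equal protein run on SDS-PAGE, blotted to PVDF, probed with antibody recognising only unmodified Rap1a, β-tubulin as loading control, HRP secondary with ECL detection.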

Homo sapiens [3] = species on record: Homo sapiens; test: Inhibition of Rab GGTase2 in human RPMI8226 cells assessed as decrease in Rab GTPase geranylgeranylation by measuring accumulation of intracellular lambda light chain after 48 hrs by ELISA; format: cell-based
Method in brief: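 RPMI-8226 cells treated 48 h with varying compound concentrations (lovastatin 10 μM control). Intracellular lambda light chain in whole-cell lysate quantified by human lambda ELISA, normalised to total protein (BCA), expressed as percent of untreated control; mean + SD, n=3; unpaired two-tailed t-test, p < 0.05.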

Homo sapiens [4] = species on record: Homo sapiens; test: Inhibition of Rab GGTase2 in human RPMI8226 cells assessed as decrease in Rab6 geranylgeranylation after 48 hrs by western blot analysis; format: cell-based
Method in brief: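 RPMI-8226 cells, 48 h with varying compound concentrations, lovastatin 10 μM as control. Cells lysed with Triton X-114; detergent (membrane) fraction immunoblotted for Rab6 with calnexin loading control. Rab6 band densitometry normalised to calnexin, then to untreated cells (relative intensity).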

[5] = biological target: T3, Farnesyl pyrophosphate synthase (Homo sapiens, UniProt P14324); test: Inhibition of recombinant FDPS (unknown origin) using GPP as substrate pretreated for 10 mins followed by substrate addition after 30 mins in presence of [14C]-IPP by liquid scintillation counting method
T3 sequence (P14324 whole entry): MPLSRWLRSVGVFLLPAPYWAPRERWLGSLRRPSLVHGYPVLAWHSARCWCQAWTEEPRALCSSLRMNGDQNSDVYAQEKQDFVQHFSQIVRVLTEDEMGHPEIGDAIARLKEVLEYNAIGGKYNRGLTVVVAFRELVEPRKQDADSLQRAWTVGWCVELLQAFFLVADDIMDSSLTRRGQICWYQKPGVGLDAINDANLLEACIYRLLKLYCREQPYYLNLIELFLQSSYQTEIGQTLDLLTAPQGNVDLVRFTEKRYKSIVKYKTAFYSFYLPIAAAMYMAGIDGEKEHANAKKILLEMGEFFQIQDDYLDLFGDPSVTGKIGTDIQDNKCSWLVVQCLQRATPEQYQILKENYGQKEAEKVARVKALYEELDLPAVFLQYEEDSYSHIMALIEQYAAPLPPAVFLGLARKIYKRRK
Method in brief: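 Recombinant FDPS assayed by a previously described method, each concentration in duplicate, three independent experiments. IC50 derived from concentration-response curves by Chou–Talalay median-effect analysis.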

[6] = biological target: T2, Geranylgeranyl transferase type I (Homo sapiens); test: Inhibition of GGTase1 in human RPMI8226 cells assessed as decrease in Rap1a geranylgeranylation at 0.5 uM after 48 hrs by Western blot method; format: cell-based
Method in brief: as §1, with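 “test compounds over a range of” for “varying compound”, “Whole-cell” for “Whole-cell lysate made in”, “lysates” for “buffer”, “SDS-PAGE and immunoblotted” for “SDS-PAGE, blotted to PVDF, probed”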

Homo sapiens [7] = species on record: Homo sapiens; test: Inhibition of Rab GGTase2 in human RPMI8226 cells assessed as decrease in Rab GTPase geranylgeranylation by measuring accumulation of intracellular lambda light chain at 0.1 to 50 uM after 48 hrs by ELISA; format: cell-based
Method in brief: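 Intracellular lambda light chain in RPMI-8226 cells after 48 h incubation with compounds (lovastatin 10 μM positive control). Quantified by human lambda light chain ELISA on whole-cell lysate and normalised to BCA total protein. Results given as percent of untreated control, mean + SD, n=3. Significance by unpaired two-tailed t-test, p < 0.05.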

[8] = biological target: geranylgeranyltransferase type-I (Rattus norvegicus, UniProt P53610+Q04631); test: Inhibition of recombinant rat GGTase1 expressed in Escherichia coli using GGDP as substrate measured after 2 hrs by dansyl-GCVLS dye based fluorescence assay
Method in brief: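 Recombinant GGTase I 24 nM added to 50 mM HEPPSO, 5 mM TCEP-HCl containing 10 μM GGDP and 5 μM dansyl-GCVLS. Incubated 2 h at 30 °C with or without compound, with prenylation tracked as dansyl fluorescence increase (ex 340 / em 520 nm) over time. IC50 from Chou–Talalay curve fitting.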

[9] = Inhibition of recombinant rat FTase using FDP as substrate measured after 1 hr by dansyl-GCVLS dye based fluorescence assay
Method in brief: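 Recombinant FTase 18 nM started reactions in 50 mM HEPPSO, 5 mM TCEP-HCl, 5 mM MgCl2 with 10 μM FDP and 5 μM dansyl-GCVLS, 30 °C for 1 h, with or without compound. Peptide prenylation followed as rise in dansyl fluorescence (ex 340 / em 520 nm) over time. IC50 by Chou–Talalay analysis.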

Homo sapiens [10] = species on record: Homo sapiens; test: Inhibition of Rab GGTase2 in human RPMI8226 cells assessed as disruption of Rab6 geranylgeranylation at 1 to 10 uM after 48 hrs by western blot analysis; format: cell-based
Method in brief: (§2)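 Membrane-bound Rab6 measured in RPMI-8226 cells treated 48 h (lovastatin 10 μM positive control). Cells lysed with Triton X-114 and the detergent (membrane) fraction immunoblotted for Rab6, with calnexin as loading control. Densitometry gives Rab6/calnexin relative to untreated cells.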

Homo sapiens [11] = species on record: Homo sapiens; test: Inhibition of Rab GGTase2 in human RPMI8226 cells assessed as decrease in Rab6 geranylgeranylation at 5 to 50 uM after 48 hrs by western blot analysis; format: cell-based; method in brief: as §2
[12] = biological target: T2, Geranylgeranyl transferase type I (Homo sapiens); test: Inhibition of GGTase1 in human RPMI8226 cells assessed as decrease in Rap1a geranylgeranylation at 0.1 to 50 uM after 48 hrs by Western blot method; format: cell-based
Method in brief: as §1, with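 “test compounds over a range of” for “varying compound”, “Whole-cell” for “Whole-cell lysate made in”, “lysates” for “buffer”, “SDS-PAGE and immunoblotted” for “SDS-PAGE, blotted to PVDF, probed”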

Row | SMILES | IC50 [1] | INH [2] | INH (Homo sapiens [3]) | INH (Homo sapiens [4]) | IC50 [5] | inhibition [6] | inhibition (Homo sapiens [7]) | IC50 [8] | IC50 [9] | inhibition (Homo sapiens [10]) | inhibition (Homo sapiens [11]) | inhibition [12]
1 | CC(C)=CCC/C(C)=C/CCn1cc(CC(P(=O)(O)O)P(=O)(O)O)nn1 | 0.17 µM | 0.09 µM | 0.09 µM | 0.09 µM |  |  |  |  |  |  |  | 
2 | CC(C)=CCC/C(C)=C\CCCn1cc(CC(P(=O)(O)O)P(=O)(O)O)nn1 |  |  |  |  | 29.8 µM | Active | Active | > 100 µM | > 100 µM | Active |  | 
3 | CC(C)=CCC/C(C)=C/CCCn1cc(CC(P(=O)(O)O)P(=O)(O)O)nn1 |  |  |  |  | 33.3 µM |  | Active | > 100 µM | > 100 µM |  | Active | Active
4 | CC(C)=CCCCn1cc(CC(P(=O)(O)O)P(=O)(O)O)nn1 | 3.6 µM |  |  |  | > 100 µM |  | Active | > 100 µM | > 100 µM |  | Active | Active
